A selection: hits, their analogues and other compounds. The true share with any hit is near 1.9%.
NPY-Y2 PAM-ag: human NPY-Y2 potentiation or agonism, primary screen | P49146 | cells expressing NPY-Y2, potentiator/agonist read-out | activation, % at 3.6 µM | hit rate 0.45% among 220,000; in the data active = activation above about 27%;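 also: cells stimulated with NPY near EC25 plus isoproterenol at EC100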
Target sequence (P49146 whole entry, looked up): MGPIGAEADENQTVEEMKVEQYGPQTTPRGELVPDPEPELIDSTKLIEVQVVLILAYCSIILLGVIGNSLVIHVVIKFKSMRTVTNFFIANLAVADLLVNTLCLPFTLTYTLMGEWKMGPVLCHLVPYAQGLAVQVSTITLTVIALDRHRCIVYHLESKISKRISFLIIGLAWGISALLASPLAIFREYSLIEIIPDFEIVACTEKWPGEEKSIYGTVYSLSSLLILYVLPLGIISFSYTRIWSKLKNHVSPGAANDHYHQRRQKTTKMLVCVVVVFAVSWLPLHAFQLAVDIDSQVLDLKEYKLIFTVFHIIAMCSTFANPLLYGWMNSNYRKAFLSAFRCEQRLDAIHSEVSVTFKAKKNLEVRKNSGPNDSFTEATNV
NPY1 pot ag: human NPY-Y1 potentiation or agonism, primary screen; NPY-Y1 expressing cells, potentiator/agonist activation; activation, % at 3.6 µM; hit rate 0.37% among 220,000; AID 1304; in the data active = activation above about 33%, passing the limit was not always enough;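 also: cells stimulated with NPY at EC10 then isoproterenol at EC100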
NPY Y2 blocker: NPY-Y2 (human) receptor antagonism | P49146 | NPY-Y2 expressing cells, antagonist mode | inhibition, % at 2.7 µM | hit rate 0.99% among 140,000
NPY Y1 blocker: antagonists of human neuropeptide Y receptor Y1. P25929. HEK293-CNG Y1 cells, membrane potential fluorescence; NPY at EC95, then isoproterenol. inhibition, % at 3.6 µM. hit rate 1% among 200,000. AID 1040;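 active = inhibition above the campaign mean inhibition of all tested compounds plus 3 SD, cut at about 20% in these data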
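Material: HEK293 Y1/CNG channel cell line | Also added: NPY (25 nM), isoproterenol (1 µM), Ro 20-1724 (25 µM) | Compound: One concentration, 3.6 µM, in 0.4% DMSO | Schedule: 3 h dye uptake, 1 h room-temperature compound, 45 min post-isoproterenol | Signal: Membrane-potential fluorescent dye readout | Read-out: % inhibition of NPY effect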
NPY-Y1 ant conf: confirmation of human neuropeptide Y receptor Y1 antagonists | inhibition, % at 3.6 µM | HEK293-CNG NPY-Y1, membrane potential fluorescence, cAMP; NPY challenge against isoproterenol-raised cAMP | AID 1254 | shares compounds with NPY Y1 blocker | hit rate 21% among 1,200; in the data active = inhibition above about 20%
NPY2 antag ctr: human NPY-Y2 antagonism in NPY-Y1 counter-screen | shares compounds with NPY Y1 blocker | HEK293 NPY-Y2 CNG membrane potential fluorescence; cells given NPY, then isoproterenol | inhibition, % at 3.6 µM | hit rate 28% among 1,200 | AID 1255
Numbers stand for hits; i = inactive; nt = not tested or not shown. Rule as the data show it, unless noted: active = inhibition above about 17%; inactive = the rest.

SMILES	NPY-Y2 PAM-ag	NPY1 pot ag	NPY Y2 blocker	NPY Y1 blocker	NPY-Y1 ant conf	NPY2 antag ctr
NC(=O)COC(=O)CSc1cccc2cccc(Cl)c12	i	i	nt	26.9	i	i
CN(C)c1cc(NC(=O)CNC(C)(C)CC(C)(C)C)c2ccccc2n1	i	i	nt	27.7	23.4	41.6
OC(COc1ccc2c(c1)CCC2)CN1CCN(c2ccccc2F)CC1 (centres undefined)	i	i	i	26.0	i	i
O=c1oc2ccccc2cc1-c1nc(-c2cccs2)cs1	i	i	i	30	i	i
CCOc1ccc(C2=Nn3c(nnc3-c3ccccc3OC)SC2)cc1	i	i	i	26.4	i	26.9
O=C(Nc1cccc2c1CCCC2)c1ccc(Cl)c([N+](=O)[O-])c1	i	i	i	i	nt	nt
O=C(NC1CCCCC1)c1sc(N2CCOCC2)nc1-c1ccccc1	i	i	i	i	nt	nt
Cc1ccc(C)c(Cn2c(C)nc3c(sc(=S)n3-c3ccccc3)c2=O)c1	i	i	nt	i	nt	nt
Cc1ccc(C)c(C(=O)CN2C3=NCCCN3c3ccccc32)c1	i	i	i	26	i	i
CCN(CC)S(=O)(=O)c1ccc2[nH]cc(C(=O)NCCN3CCCCCC3)c(=O)c2c1	i	i	i	20.7	i	i
Cc1ccc(-n2c(-c3ccccc3)c[n+]3c2CCC3)cc1	i	i	nt	i	nt	nt
Cc1ccc(CSCCNC(=O)CSCc2ccc([N+](=O)[O-])cc2)cc1	i	i	i	i	nt	nt
COC(=O)C1=C(Nc2ccc(C)cc2)C=C(C)C(C(=O)OC)C1c1cccc(OC)c1 (centres undefined)	i	i	i	24	i	i
COc1ccc(CN(C(=O)c2nsc(Cl)c2Cl)C(C(=O)NC2CCCCC2)c2ccc(OC)cc2)cc1 (centres undefined)	i	i	i	21.7	i	i
Cc1ccc(C)n1-c1ccccc1N1CCCCC1	i	i	nt	56.2	i	i
CC(=O)CSc1nnc(-c2ccc3c(c2)OCO3)o1	i	i	i	21	i	i
CC(NCC(O)COC1CCC(C(C)(C)C)CC1)c1ccccc1 (centres undefined)	i	i	nt	i	nt	nt
COc1ccc(-c2ccc(/C=C(\NC(=O)c3ccccc3)C(=O)N3CCOCC3)o2)cc1	i	i	nt	i	nt	nt
CCOC(=O)/C=C1\NC(C)(C)Cc2cc(OC)c(OC)cc21	i	i	i	i	nt	nt
O=C(NC1CCCCC1)C(c1ccncc1)N(Cc1ccc2c(c1)OCO2)C(=O)c1cnsn1 (centres undefined)	i	i	i	25	28	i
CCN(CC)CCNCc1cc(Cl)ccc1OCc1ccccc1F	i	i	nt	24	i	i
Cc1ccc(/C=C(\CCC(=O)O)c2nc3ccccc3s2)cc1[N+](=O)[O-]	i	i	i	i	nt	nt
O=C(/C=C/c1ccccc1)NCCSCc1ccc(Cl)cc1	i	i	i	21	i	i
CC(C)CN(CC(C)C)CC(O)COc1ccccc1Br (centres undefined)	i	i	i	i	nt	nt
OC(CNCc1ccccc1F)(c1ccc(F)cc1)c1ccc(F)cc1	i	i	nt	i	nt	nt
SMILES	NPY-Y2 PAM-ag	NPY1 pot ag	NPY Y2 blocker	NPY Y1 blocker	NPY-Y1 ant conf	NPY2 antag ctr
Cc1nnc(SCC(=O)NC(=O)Nc2ccc3c(c2)OCCO3)n1N	i	i	nt	nt	nt	nt
CC(C)Oc1cccc(C(=O)C2CCCN(Cc3cccn3-c3ccccn3)C2)c1 (centres undefined)	i	i	nt	48.9	44.0	39.7
CCCn1nnc(NC(=O)C(C)Oc2ccc(Cl)cc2Cl)n1 (centres undefined)	i	i	i	i	nt	nt
O=C(Nc1ccccc1)c1ccc(S(=O)(=O)NCc2ccco2)cc1	i	i	i	i	nt	nt
C[C@H]1CC[C@H]2C(=O)N3[C@H](c4cccc(N5CCCC5=O)c4)[C@@H](C)CC[C@H]3C(=O)N2[C@@H]1c1cccc(N2CCCC2=O)c1	i	i	i	i	nt	nt
Cc1cccc(NC(=O)C2C3CCC4C(CCC32)C4(Cl)Cl)c1 (centres undefined)	i	i	i	27.9	i	i
Cc1nn(Cc2c(Cl)cccc2Cl)c(Cl)c1/C=N/NC(=O)c1cccnc1	i	i	i	i	nt	nt
Cc1ccc(-n2cccn2)c(CN2CCCC(C(=O)c3ccc4c(c3)OCO4)C2)c1 (centres undefined)	i	i	nt	28	24	28
Cc1nc2c(C(=O)N3CCN(c4ccccn4)CC3)cnn2c(C)c1Cc1cccc(Cl)c1	i	i	i	31	i	i
COc1ccc(CC2(CO)CCN(CC3=CC[C@H]4C[C@@H]3C4(C)C)CC2)cc1	i	i	nt	22	i	i
COc1ccccc1N(C(=O)CCl)c1cn(C(C)=O)c2ccccc12	i	i	nt	nt	nt	nt
O=C(CSCCOc1ccccc1)NCc1ccncc1	i	i	nt	nt	nt	nt
COc1ccc(OC)c(NC(=O)c2ccc(-c3cccs3)cc2)c1	i	i	nt	22	i	i
CC(C)(C)c1ccc(-c2cn(-c3ccc(Br)cc3)c3[n+]2CCCS3)cc1	i	i	nt	55	68	32
O=C(Nc1ccc(F)cc1F)N1CCCN(c2ccc([N+](=O)[O-])cn2)CC1	i	i	nt	nt	nt	nt
C1=C(c2ccccc2)Nc2ccccc2N=C1c1ccccc1	i	i	i	25	i	i
Cc1nc2c(C(=O)N3CCCC3)cnn2c(C)c1Cc1c(F)cccc1Cl	i	i	i	i	nt	nt
OCCC1CN(Cc2ccc3c(c2)CCO3)CCN1C1CCCC1 (centres undefined)	i	i	nt	i	nt	nt
CCn1c(=O)cc(SCC(=O)N2CCN(c3ccccc3F)CC2)c2ccccc21	i	i	i	24.0	i	i
OCCC1CN(Cc2nc3ccccc3s2)CCN1CCc1ccccc1 (centres undefined)	i	i	nt	i	nt	nt
COc1cccc(-c2noc(C3CCCN(S(=O)(=O)c4cccc(Cl)c4C)C3)n2)c1 (centres undefined)	i	i	i	30	i	i
C=CCc1ccc(OCC(O)CO)c(OC)c1 (centres undefined)	i	i	i	i	nt	nt
CCN(CC(=O)NCCC1=CCCCC1)S(=O)(=O)c1ccccc1	i	i	nt	nt	nt	nt
CCCc1cc2c(cc1NC(=O)c1ccco1)OCO2	i	i	nt	i	nt	nt
O=C(COC(=O)c1cc(-c2ccccc2)nc2ccccc12)Nc1ccc2c(c1)OCO2	i	i	i	i	nt	nt
COCC(=O)Nc1ccccc1C#N	i	i	i	21.4	i	i
O=C(NCCN1C(=O)S/C(=C\c2ccc(OC(F)F)cc2)C1=O)c1cnccn1	i	i	i	i	nt	nt
O=C(c1ccc(Cl)cc1)C1CCCN(Cc2cccn2-c2ccccn2)C1 (centres undefined)	i	i	nt	58.8	31.8	31.4
COc1ccc(C2=NOC(C(=O)NCc3ccc(F)cc3)C2)cc1 (centres undefined)	i	i	i	41	i	i
